Columns and labels:
[1] = Synergistic cytotoxicity against mouse L5178 cells expressing human ABCB1 assessed as combination index at ED50 using 15:1 test compound to doxorubicin ratio after 48 hrs by MTT-based checkerboard microplate method; assay type: functional
Outline: (§1)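 Checkerboard microplate combinations of compound with doxorubicin at constant molar ratios. 5 × 10^4 cells/well in McCoy's 5A, 48 h at 37°C, 5% CO2. MTT added to 0.5 mg/mL final for 4 h, SDS/HCl overnight, OD read at 540 and 630 nm. Combination indices derived per ratio for 50%, 75% and 90% growth inhibition by median-effect analysis.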

[2] = Cytotoxicity against mouse L5178 cells after 48 hrs by MTT assay; assay type: functional, cell-based; settings: L5178, 48 h
Outline: (§2)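 Parental mouse lymphoma L5178 and the MDR line made by pHa MDR1/A retrovirus transfection, selected with 60 µg/L colchicine. Grown in McCoy's 5A with horse serum at 37°C, 5% CO2. 5 x 10^4 cells/well, serial compound dilutions, 48 h. MTT added to 0.5 mg/mL final for 4 h, then 10% SDS in 0.01 M HCl overnight, OD read at 540 and 630 nm. IC50 taken as median cytotoxic activity (Dm) from control lanes of checkerboard plates, n=2.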

[3] = Synergistic cytotoxicity against mouse L5178 cells assessed as combination index at ED50 using 37.5:1 test compound to doxorubicin ratio after 48 hrs by MTT-based checkerboard microplate method; assay type: functional; outline: as §1
[4] = Synergistic cytotoxicity against mouse L5178 cells expressing human ABCB1 assessed as combination index at ED50 using 30:1 test compound to doxorubicin ratio after 48 hrs by MTT-based checkerboard microplate method; assay type: functional; outline: as §1
[5] = tested on: SiHa; test: Antiproliferative activity against human SiHa cells after 72 hrs by MTT assay; assay type: functional, cell-based
Outline: (§3)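 Cells grown in MEM with 10% FCS, 1% non-essential amino acids and 1% penicillin-streptomycin. Seeded at 5000 cells/well, exposed to 0.1–30.0 µM compound for 72 h. MTT (5 mg/ml solution) was then added for 4 h, formazan dissolved in DMSO, and absorbance read at 545 nm. Cisplatin served as positive control. IC50 came from sigmoidal dose–response fits (log inhibitor vs normalized response, variable slope).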

[6] = Synergistic cytotoxicity against mouse L5178 cells expressing human ABCB1 assessed as combination index at ED75 using 15:1 test compound to doxorubicin ratio after 48 hrs by MTT-based checkerboard microplate method; assay type: functional; outline: as §1
[7] = Synergistic cytotoxicity against mouse L5178 cells expressing human ABCB1 assessed as combination index at ED50 using 7.5:1 test compound to doxorubicin ratio after 48 hrs by MTT-based checkerboard microplate method; assay type: functional; outline: as §1
[8] = Synergistic cytotoxicity against mouse L5178 cells assessed as combination index at ED90 using 600:1 test compound to doxorubicin ratio after 48 hrs by MTT-based checkerboard microplate method; assay type: functional; outline: as §1
[9] = Cytotoxicity against mouse L5178 cells expressing human ABCB1 after 48 hrs by MTT assay; assay type: functional, cell-based; settings: L5178, 48 h; outline: as §2
[10] = Synergistic cytotoxicity against mouse L5178 cells assessed as combination index at ED75 using 300:1 test compound to doxorubicin ratio after 48 hrs by MTT-based checkerboard microplate method; assay type: functional; outline: as §1
[11] = tested on: HeLa; test: Antiproliferative activity against human HeLa cells after 72 hrs by MTT assay; assay type: functional, cell-based; outline: as §3
[12] = Synergistic cytotoxicity against mouse L5178 cells assessed as combination index at ED90 using 37.5:1 test compound to doxorubicin ratio after 48 hrs by MTT-based checkerboard microplate method; assay type: functional; outline: as §1
[13] = Synergistic cytotoxicity against mouse L5178 cells assessed as combination index at ED50 using 300:1 test compound to doxorubicin ratio after 48 hrs by MTT-based checkerboard microplate method; assay type: functional; outline: as §1
[14] = Synergistic cytotoxicity against mouse L5178 cells expressing human ABCB1 assessed as combination index at ED90 using 30:1 test compound to doxorubicin ratio after 48 hrs by MTT-based checkerboard microplate method; assay type: functional; outline: as §1
[15] = Synergistic cytotoxicity against mouse L5178 cells expressing human ABCB1 assessed as combination index at ED90 using 60:1 test compound to doxorubicin ratio after 48 hrs by MTT-based checkerboard microplate method; assay type: functional; outline: as §1
[16] = Synergistic cytotoxicity against mouse L5178 cells expressing human ABCB1 assessed as combination index at ED90 using 15:1 test compound to doxorubicin ratio after 48 hrs by MTT-based checkerboard microplate method; assay type: functional; outline: as §1
[17] = Synergistic cytotoxicity against mouse L5178 cells assessed as combination index at ED50 using 75:1 test compound to doxorubicin ratio after 48 hrs by MTT-based checkerboard microplate method; assay type: functional; outline: as §1
[18] = Synergistic cytotoxicity against mouse L5178 cells assessed as combination index at ED75 using 600:1 test compound to doxorubicin ratio after 48 hrs by MTT-based checkerboard microplate method; assay type: functional; outline: as §1
[19] = biological target: T1, ABCB1 (P-glycoprotein) (Homo sapiens, UniProt P08183); test: Inhibition of human ABCB1 expressed in mouse L5178 cells assessed as increase in rhodamine-123 accumulation at 20 uM after 10 mins by flow cytometric analysis relative to control; assay type: cell-based; settings: mouse L5178 cells expressing human ABCB1, probe rhodamine-123
T1 sequence (P08183 whole entry): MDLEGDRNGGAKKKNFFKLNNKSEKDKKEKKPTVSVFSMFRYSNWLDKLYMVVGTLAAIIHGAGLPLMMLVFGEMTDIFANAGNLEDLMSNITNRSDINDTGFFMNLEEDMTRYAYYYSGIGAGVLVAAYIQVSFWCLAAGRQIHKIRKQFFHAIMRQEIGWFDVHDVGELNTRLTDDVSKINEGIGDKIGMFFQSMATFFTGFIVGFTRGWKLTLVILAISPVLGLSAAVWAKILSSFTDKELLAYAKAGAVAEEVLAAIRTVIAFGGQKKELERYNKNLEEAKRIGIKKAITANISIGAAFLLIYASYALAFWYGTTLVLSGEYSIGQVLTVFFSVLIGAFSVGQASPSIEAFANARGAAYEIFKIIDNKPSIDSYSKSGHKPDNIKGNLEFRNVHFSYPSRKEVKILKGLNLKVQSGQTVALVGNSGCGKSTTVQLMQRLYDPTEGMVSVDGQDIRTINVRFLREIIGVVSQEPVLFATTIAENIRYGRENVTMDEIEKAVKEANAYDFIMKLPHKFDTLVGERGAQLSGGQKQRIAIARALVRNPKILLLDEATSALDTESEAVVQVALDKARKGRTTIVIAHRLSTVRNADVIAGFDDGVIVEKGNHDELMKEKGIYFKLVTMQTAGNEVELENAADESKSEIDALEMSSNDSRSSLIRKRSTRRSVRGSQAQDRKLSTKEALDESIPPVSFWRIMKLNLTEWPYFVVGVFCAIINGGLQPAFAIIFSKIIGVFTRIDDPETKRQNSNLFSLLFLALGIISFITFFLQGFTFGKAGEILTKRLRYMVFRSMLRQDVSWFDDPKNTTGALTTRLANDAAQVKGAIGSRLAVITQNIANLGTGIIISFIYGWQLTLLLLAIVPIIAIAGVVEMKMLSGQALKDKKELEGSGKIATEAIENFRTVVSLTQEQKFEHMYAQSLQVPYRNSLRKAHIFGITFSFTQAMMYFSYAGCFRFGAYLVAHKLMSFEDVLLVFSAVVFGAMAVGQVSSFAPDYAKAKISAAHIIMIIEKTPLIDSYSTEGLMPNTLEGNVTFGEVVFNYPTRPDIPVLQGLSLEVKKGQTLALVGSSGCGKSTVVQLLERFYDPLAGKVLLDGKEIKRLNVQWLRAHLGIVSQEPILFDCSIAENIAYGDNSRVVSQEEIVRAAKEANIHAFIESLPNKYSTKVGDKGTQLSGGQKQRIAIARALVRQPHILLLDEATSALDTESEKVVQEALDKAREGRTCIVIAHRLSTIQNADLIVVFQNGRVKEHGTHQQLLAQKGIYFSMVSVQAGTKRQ
Outline: (§4)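 Cells at 2 × 10^6/mL were preincubated 10 min with compound. Rhodamine 123 then added to 5.2 µM final, 20 min at 37 °C. Cells washed twice in PBS, resuspended and read by flow cytometry. Percent inhibition was scaled between MDR-cell accumulation (0%) and parental L5178 accumulation (100%). Controls: 100 nM tariquidar (positive) and 2% DMSO (negative).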

[20] = Synergistic cytotoxicity against mouse L5178 cells expressing human ABCB1 assessed as combination index at ED75 using 7.5:1 test compound to doxorubicin ratio after 48 hrs by MTT-based checkerboard microplate method; assay type: functional; outline: as §1
[21] = Synergistic cytotoxicity against mouse L5178 cells assessed as combination index at ED75 using 37.5:1 test compound to doxorubicin ratio after 48 hrs by MTT-based checkerboard microplate method; assay type: functional; outline: as §1
[22] = tested on: MCF7; test: Antiproliferative activity against human MCF7 cells after 72 hrs by MTT assay; assay type: functional, cell-based; settings: MCF7, 72 h; outline: as §3
[23] = Synergistic cytotoxicity against mouse L5178 cells assessed as combination index at ED75 using 150:1 test compound to doxorubicin ratio after 48 hrs by MTT-based checkerboard microplate method; assay type: functional; outline: as §1
[24] = Synergistic cytotoxicity against mouse L5178 cells assessed as combination index at ED90 using 75:1 test compound to doxorubicin ratio after 48 hrs by MTT-based checkerboard microplate method; assay type: functional; outline: as §1
[25] = Synergistic cytotoxicity against mouse L5178 cells expressing human ABCB1 assessed as combination index at ED75 using 30:1 test compound to doxorubicin ratio after 48 hrs by MTT-based checkerboard microplate method; assay type: functional; outline: as §1
[26] = Synergistic cytotoxicity against mouse L5178 cells assessed as combination index at ED75 using 75:1 test compound to doxorubicin ratio after 48 hrs by MTT-based checkerboard microplate method; assay type: functional; outline: as §1
[27] = Synergistic cytotoxicity against mouse L5178 cells assessed as combination index at ED90 using 150:1 test compound to doxorubicin ratio after 48 hrs by MTT-based checkerboard microplate method; assay type: functional; outline: as §1
[28] = Synergistic cytotoxicity against mouse L5178 cells expressing human ABCB1 assessed as combination index at ED75 using 60:1 test compound to doxorubicin ratio after 48 hrs by MTT-based checkerboard microplate method; assay type: functional; outline: as §1
[29] = biological target: T1, ABCB1 (P-glycoprotein); test: Inhibition of human ABCB1 expressed in mouse L5178 cells assessed as increase in rhodamine-123 accumulation at 2 uM after 10 mins by flow cytometric analysis relative to control; assay type: cell-based; settings: mouse L5178 cells expressing human ABCB1, probe rhodamine-123; outline: as §4
[30] = Synergistic cytotoxicity against mouse L5178 cells expressing human ABCB1 assessed as combination index at ED90 using 7.5:1 test compound to doxorubicin ratio after 48 hrs by MTT-based checkerboard microplate method; assay type: functional; outline: as §1
[31] = Synergistic cytotoxicity against mouse L5178 cells assessed as combination index at ED90 using 300:1 test compound to doxorubicin ratio after 48 hrs by MTT-based checkerboard microplate method; assay type: functional; outline: as §1
[32] = Synergistic cytotoxicity against mouse L5178 cells assessed as combination index at ED50 using 600:1 test compound to doxorubicin ratio after 48 hrs by MTT-based checkerboard microplate method; assay type: functional; outline: as §1
[33] = tested on: MDA-MB-231; test: Antiproliferative activity against human MDA-MB-231 cells after 72 hrs by MTT assay; assay type: functional, cell-based; settings: MDA-MB-231, 72 h; outline: as §3
[34] = Synergistic cytotoxicity against mouse L5178 cells assessed as combination index at ED50 using 150:1 test compound to doxorubicin ratio after 48 hrs by MTT-based checkerboard microplate method; assay type: functional; outline: as §1
[35] = Synergistic cytotoxicity against mouse L5178 cells expressing human ABCB1 assessed as combination index at ED50 using 60:1 test compound to doxorubicin ratio after 48 hrs by MTT-based checkerboard microplate method; assay type: functional; outline: as §1

inhibition at 10 min, 20 µM [19] [%]	inhibition at 10 min, 2 µM [29] [%]	SMILES	CI [1]	IC50 [2] [µM]	CI [4]	CI [6]	CI [8]	IC50 [9] [µM]	CI [10]	CI [13]	CI [14]	CI [15]	CI [16]	CI [18]	CI [23]	CI [25]	CI [27]	CI [28]	CI [31]	CI [32]	other results
4.27	1.16	CC(C)(O)CC[C@H]1OC(C)(C)O[C@]1(C)[C@H]1CC=C2C3=CC(=O)N[C@@H]4C[C@H]5OC(C)(C)O[C@H]5C[C@]4(C)[C@H]3CC[C@@]21C	0.2	63.4	0.18	0.12	0.67	72.4	0.46	0.43	0.11	0.15	0.09	0.63	0.42	0.13	0.46	0.17	0.5	0.58	CI [3]: 0.57; IC50 [5]: > 30 µM; CI [7]: 0.24; IC50 [11]: > 30 µM; CI [12]: 0.46; CI [17]: 0.62; CI [20]: 0.15; CI [21]: 0.51; IC50 [22]: > 30 µM; CI [24]: 0.43; CI [26]: 0.52; CI [30]: 0.1; IC50 [33]: > 30 µM; CI [34]: 0.4; CI [35]: 0.2
81.1	7.15	CC(C)(O)CC[C@H]1OC(C)(C)O[C@]1(C)[C@H]1CC=C2C3=C/C(=N/O)[C@@H]4C[C@H]5OC(C)(C)O[C@H]5C[C@]4(C)[C@H]3CC[C@@]21C	0.98	34.2	0.32	0.25	0.91	28.4	1.17	1.14	0.2	0.28	0.27	0.94	0.76	0.25	0.61	0.34	1.25	1.01	CI [34]: 0.98; CI [35]: 0.42
		COc1cccc2c1C(=O)c1c(O)c3c(c(O)c1C2=O)C[C@@](O)(C(=O)CO)C[C@@H]3O[C@H]1C[C@H](N)[C@H](O)[C@H](C)O1 [DOXORUBICIN]		0.08				4.49													
